Screening data as filed in PubChem.
Neddylation inh = cullin neddylation inhibition | TR-FRET cullin neddylation, biochemical | 360,000 compounds, 0.58% hits | AID 651699 | inhibition, % at 25 µM | P61081+Q13564; in the data active = inhibition above about 36%
Arrestin-AP2 inh = inhibitors of human beta-arrestin and AP2 interaction | FITC-arrestin peptide / GST-AP2 beads, flow cytometry; AP2 beta2 appendage carries R879A mutation | inhibition, % at 10 µM | 340,000 compounds, 0.31% hits | AID 504490;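 active = inhibition above a set limit, near 3 SD of compounds lacking own fluorescence, cut at about 54% in these data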;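 note: plate controls were DMSO wells for no effect and 5 µM unlabelled arrestin peptide for full effect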
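Material – AP2 appendage R879A on GSH beads · Buffer or medium – PBS with 0.05% Tween 20 and 0.1% BSA · Probe or stimulus – fluorescein-tagged arrestin peptide at 50 nM final · Incubation – compound with beads 12 min RT, then probe 1 h RT · Detection – high-throughput flow cytometry of beads, ex 488, em 535 nm · Evaluation – percent response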
DSG3 Ab inh = human desmoglein-3 autoantibody binding inhibition. binding (percent of control), % at 10 µM. P32926. AID 588358. DSG3-coupled beads, scFv-anti-DSG3-GFP binding, flow cytometry; hits give low values. 310,000 compounds, 0.48% hits;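 active = binding more than 3 SD below its plate's average and above zero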;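 note: hits lower antibody fragment binding to DSG3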
Target sequence (P32926 whole entry, looked up, the tested form may be a part): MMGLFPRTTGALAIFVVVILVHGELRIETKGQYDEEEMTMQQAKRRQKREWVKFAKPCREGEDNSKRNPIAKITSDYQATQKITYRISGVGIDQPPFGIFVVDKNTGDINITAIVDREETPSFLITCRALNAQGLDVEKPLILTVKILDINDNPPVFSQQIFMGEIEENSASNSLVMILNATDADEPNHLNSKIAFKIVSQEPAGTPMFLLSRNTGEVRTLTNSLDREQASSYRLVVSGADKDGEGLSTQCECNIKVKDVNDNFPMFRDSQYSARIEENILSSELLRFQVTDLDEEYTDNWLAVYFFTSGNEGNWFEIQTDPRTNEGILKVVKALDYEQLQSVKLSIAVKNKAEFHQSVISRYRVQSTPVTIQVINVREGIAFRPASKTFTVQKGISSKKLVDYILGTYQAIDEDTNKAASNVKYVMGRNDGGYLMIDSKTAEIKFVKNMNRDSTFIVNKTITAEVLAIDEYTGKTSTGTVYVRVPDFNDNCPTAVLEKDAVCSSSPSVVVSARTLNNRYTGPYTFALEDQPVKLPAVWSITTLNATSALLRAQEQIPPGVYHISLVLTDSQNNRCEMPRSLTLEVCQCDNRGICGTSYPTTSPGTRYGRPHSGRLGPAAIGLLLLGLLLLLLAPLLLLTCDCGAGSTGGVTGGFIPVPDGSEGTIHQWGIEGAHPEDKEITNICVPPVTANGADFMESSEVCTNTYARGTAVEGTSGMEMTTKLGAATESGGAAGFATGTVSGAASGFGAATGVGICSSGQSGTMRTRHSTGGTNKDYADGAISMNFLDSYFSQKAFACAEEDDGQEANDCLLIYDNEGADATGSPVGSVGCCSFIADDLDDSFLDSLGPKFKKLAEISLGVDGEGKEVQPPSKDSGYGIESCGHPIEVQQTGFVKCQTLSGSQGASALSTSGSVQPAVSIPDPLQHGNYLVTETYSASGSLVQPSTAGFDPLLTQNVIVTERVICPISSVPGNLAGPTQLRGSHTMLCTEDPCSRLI
Efflux pump mplx = inhibitors of Candida antifungal efflux pumps expressed in yeast; S. cerevisiae Candida pump triplex, Nile Red efflux; inhibition, % at 10 µM; 330,000 compounds, 0.44% hits; AID 485275;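 active = plate passing quality check with inhibition over a set limit, or well fluorescence over plate mean plus 4 SD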;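 note: Nile Red retained in pooled yeast measured as flow cytometry median fluorescence; 0% = buffer negative control and 100% = Enniatin B positive control; higher means more Nile Red kept so more efflux inhibition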
Neddyl inh conf = confirmation of human cullin neddylation inhibitors; TR-FRET cullin neddylation biochemical assay; 1,800 compounds, 13% hits; AID 652217; shares compounds with Neddylation inh; calls only at 25 µM; in the data active = inhibition above about 40%;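 note: neddylation substrate is the cullin 1 ring ligase complex with SKP2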
* = called active by the depositor; i = inactive; u = inconclusive; x = no result given; + = active, no number; ! = not confirmed by another sample. This is a sample that favours compounds with a hit; in the whole collection about 1.7% have one here.

SMILES	Neddylation inh	Arrestin-AP2 inh	DSG3 Ab inh	Efflux pump mplx	Neddyl inh conf
CC(NC(=O)C(C)N1c2cccc3cccc(c23)S1(=O)=O)c1ccccc1 (centres undefined)	42*	-6	106	0	i
O=C(COc1ccccc1Cl)Nc1ccc(N2CCN(C(=O)c3ccccc3)CC2)cc1	7	36	114	0	x
COC(=O)c1[nH]nc(-c2ccccc2)c1-c1ccccc1	-17	38	x	0	x
CCOC(=O)c1[nH]c2c(c1-c1ccccc1)C(=O)CC(c1ccc(OCC)cc1)C2 (centres undefined)	-190	6	-0.8*	0	x
Cc1ccc2ccc(C#N)cc2c1O	43*	x	105	x	+
CCC1(CC)NC(=O)N(CC(=O)OC(C)C(=O)Nc2ccc(NC(C)=O)cc2)C1=O (centres undefined)	6	-7	101	0	x
O=C(NCc1cccs1)c1cccn2c(=O)c3sccc3nc12	43*	18	100	0	i
O=C(NC1CCCCC1)C(c1ccc(C(F)(F)F)cc1)n1c(=O)c(-c2ccco2)nc2ccccc21 (centres undefined)	19	x	x	x	x
CSc1ccc(/C=C2\CCn3c2nc2cc(C(=O)O)ccc2c3=O)cc1	46*	0	92	-3	+
CN(C)C(CNc1ncccn1)c1ccccc1 (centres undefined)	1	-1	u	0	x
Cc1ccc(-n2nc(C)c3c(C)cc(=O)[nH]c32)cc1	44*	10	97	0	i
CCOc1ccc(/C=N/NC(=O)c2cc3ccccc3cc2OC)cc1	42*	-5	107	0	i
O=C(COc1ccc2ccc(=O)oc2c1)Nc1ccc(N2CCCCC2)cc1	61*	2	103	0	x
CCOc1ccc(NC(=O)c2cc3c(=O)n(C)c4ccccc4c3n2C)cc1	37	0	108	0	x
COc1ccc(NC(=O)COC(=O)C2C3CC4OC(=O)C2C4C3)cc1 (centres undefined)	-3	11	x	0	x
CCCNC(=O)CCn1cc(-c2ccc(OC)cc2)nc1-c1ccncc1	-22	4	108	0	x
Cc1[nH]nc2c1C(c1ccc(O)cc1)C1=C(CC(C)(C)CC1=O)N2 (centres undefined)	45*	14	98	0	i
COC(=O)c1cc2ccccc2c(-c2c(OC)c(C(=O)OC)cc3ccccc23)c1OC	41*	3	x	0	i
COc1ccc(OC)c(NC=C2C(=O)OC(C)(C)OC2=O)c1	4	2	101	0	x
O=C(CNC(=O)c1ccco1)N/N=C/c1cc(Br)ccc1O	42*	-7	99	0	i
C/C(N)=C(/C#N)C(=O)CSc1nnc(-c2ccc(OC(F)F)cc2)o1	-18	0	80*!	0	x
C/C=C(\C)C(=O)O[C@H](c1cc2ccc(=O)oc2cc1OC)[C@@H](O)C(C)(C)O	37*	27	96	0	i
COc1ccc(NCC(=O)N/N=C(\C)c2cc3ccccc3o2)cc1	-9	-5	95	0	x
CCNC(=O)C1(C)CCN(C(=O)c2ccc(OC)cc2)C1 (centres undefined)	-6	x	x	x	x
CC1CCc2sc(NC(=O)c3ccc(N4C(=O)CCC4=O)cc3)c(C(N)=O)c2C1 (centres undefined)	43*	-16	100	0	x
SMILES	Neddylation inh	Arrestin-AP2 inh	DSG3 Ab inh	Efflux pump mplx	Neddyl inh conf
Cc1[nH]c2ccc(C(=O)OCC(=O)Nc3cccc(S(N)(=O)=O)c3)cc2c1C	45*	15	x	0	i
CCn1ncc(NC(=S)NCCc2ccccc2)c1C(N)=O	8	3	107	0	x
O=C(O)c1ccc(N=C2NC(=O)C(CO)(CO)S2)cc1	2	0	117	0	x
CSc1nc(Cc2ccccc2)cc(=O)[nH]1	2	-11	61*	0	x
CC(C(=O)NN=C(c1ccccc1)c1ccccc1)N1CCOCC1 (centres undefined)	-3	-27	95	0	x
CCN1C(=O)c2cccc3c(S(=O)(=O)N(C(C)=O)c4ccc(OC(C)=O)cc4)ccc1c23	63*	-18	102	0	x
COc1ccc(/C=N/Nc2ncc(Br)cn2)c(OC)c1	12	-2	66*	0	x
Cc1cc(NC(=O)COC(=O)CNC(=O)c2cccs2)c([N+](=O)[O-])cc1C	-28	29	108	0	x
CCOC(=O)c1sc(=NC(=O)c2ccccc2Br)n(C)c1C	-85	4	68*	0	x
COc1ccc2[nH]cc(C(=O)CN3CCCC(C)C3)c2c1 (centres undefined)	12	0	108	0	x
CCc1ccc(S(=O)(=O)c2n[nH]n3c2nc(=O)c2ccccc23)cc1	46*	-7	99	0	i
O=c1c[n+]([O-])c2ccccc2n1OCc1c(F)cccc1F	42*	5	97	0	+
CCOC(=O)N1CCN(C(=O)CSc2ccc(C(F)(F)F)cc2[N+](=O)[O-])CC1	-29	8	x	0	x
CCCNC(=O)c1noc2c1CCc1ccccc1-2	5	-13	94	0	x
Cc1cc2c(c(N)n1)c(=O)oc1ccccc12	40*	21	x	0	i
C=CCOc1ccccc1CNc1cccc(F)c1	0	0	112	0	x
COCCNC(=O)CSc1nc(-c2ccc(OC)c(OC)c2)cc(C(F)(F)F)n1	40*	-2	108	0	x
CC(C)Cn1c2nc3ccccc3nc2c2c(=O)n(CCN3CCOCC3)cnc21	42*	-7	101	-1	i
N#Cc1c(-c2ccc(Cl)cc2)cc(-c2cccs2)nc1SCC(=O)O	-14	-13	94	0	x
COc1cc2cc(C(=O)N/N=C/c3ccc(F)cc3)[nH]c2cc1OC	40*	0	99	0	i
CCOc1ccc(N(CC(=O)N2CCCCC2)S(=O)(=O)c2ccc(Cl)cc2)cc1	-2	-11	108	0	x
Cc1c(Oc2ccc(C(F)(F)F)cc2[N+](=O)[O-])ccc2c3c(c(=O)oc12)CCC3	40*	5	x	0	i
CCOC(=O)N1CCC(c2cc(=O)n3[nH]ccc3n2)CC1	41*	-2	96	0	x
Cc1ccc(NCC(=O)Nc2cccc(F)c2)cc1S(=O)(=O)N1CCCCCC1	2	-2	111	0	x
Nc1ccc2c(c1)C(=O)c1cc(Cl)c(Cl)cc1-2	3	-5	109	x	x
SMILES	Neddylation inh	Arrestin-AP2 inh	DSG3 Ab inh	Efflux pump mplx	Neddyl inh conf
Cc1sc2nc(CSC(C)C(=O)Nc3ccc(Cl)cn3)[nH]c(=O)c2c1C (centres undefined)	20	-26	x	0	x
CCOC(=O)CSc1nc(=O)n2ccccc2n1	-1	21	105	0	x
CC(C)NC(=O)c1cc2nc(-c3ccco3)cc(C(F)(F)F)n2n1	x	23	102	0	x
O=c1c[n+]([O-])c2ccccc2n1OCc1ccccn1	37*	6	x	0	i
Oc1cnc2ccccc2c1CN1CCOCC1	42*	25	92	0	i
COc1ccc(C2c3[nH]c4ccccc4c3CCN2Cc2ccoc2)c(F)c1 (centres undefined)	41*	23	98	0	i
COc1ccc(C(C)C)cc1-c1cccc2nncn12	45*	x	x	x	i
